Hits are enriched below; roughly 2.6% of the tested compounds scored in any of these assays.
OXTR potentiate – potentiates the human oxytocin receptor response | P30559 | CHO-OTR cells, Fluo-8 calcium fluorescence, potentiator mode; 0% = oxytocin EC15, 100% = EC100 | activation, % at 3 µM | hit rate 0.061% among 320,000;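 active = activation above that plate's cutoff, the mean activation of tested compounds plus 3 SD, cut at about 6.6% in these data, passing the limit was not always enough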;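 note: 100% uses oxytocin at 75 nM as the full agonist control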
Target sequence (P30559 whole entry, looked up): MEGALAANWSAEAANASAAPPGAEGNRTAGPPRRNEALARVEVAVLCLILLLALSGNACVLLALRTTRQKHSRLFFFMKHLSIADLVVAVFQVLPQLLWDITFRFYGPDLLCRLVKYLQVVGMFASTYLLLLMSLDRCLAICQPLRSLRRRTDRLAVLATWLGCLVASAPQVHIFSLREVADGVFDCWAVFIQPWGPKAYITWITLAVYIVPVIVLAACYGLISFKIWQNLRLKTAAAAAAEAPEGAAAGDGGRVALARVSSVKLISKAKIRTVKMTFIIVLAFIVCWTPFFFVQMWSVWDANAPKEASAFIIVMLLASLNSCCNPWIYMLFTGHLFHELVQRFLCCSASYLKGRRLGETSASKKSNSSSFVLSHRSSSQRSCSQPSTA
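Assay system: CHO-OTR cells, human receptor / Also added: oxytocin at about EC15, sub-maximal agonist stimulus / Dosing: single dose, 3.0 µM nominal final compound concentration / Incubation: 6 min pre-incubation, 100 s read / Technique: Fluo-8 calcium dye fluorescence / Read-out: % activation vs EC15 and EC100 oxytocin / Benchmarks: EC15 oxytocin low, 75 nM oxytocin high / Replicates: singlicate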
CHO parental Ca – counter-screen: ATP calcium response change in parental CHO cells; AID 463079; inhibition, % at 5.6 µM; parental CHO-K1, ATP-induced calcium, Fluo-8 fluorescence; hit rate 0.63% among 330,000;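 active = inhibition above that plate's mean sample inhibition plus 3 SD, cut at about 26% in these data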;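 note: 0% = ATP-challenged DMSO wells and 100% = DMSO wells without ATP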
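Measured by: calcium-sensitive Fluo-8 fluorescence / Test system: CHO parental line / Controls: ATP-challenged DMSO wells low, unchallenged DMSO wells high / Measure: % inhibition / Compound: single nominal dose of 5.6 µM per compound / Replicates: single well per compound, no replicates / Reagent: ATP as calcium-mobilizing challenge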
OX1R antag-1 – human HCRTR1 antagonism | O43613 | CHO/OX1R cells, Fluo-8 calcium fluorescence, orexin A | inhibition, % at 5 µM | hit rate 0.43% among 330,000 | AID 434989;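 active = inhibition above its plate's threshold, mean inhibition of all tested compounds on the plate plus 3 SD, cut at about 37% in these data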;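 note: 0% = orexin A challenge wells and 100% = SB-334867-A antagonist wells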
OXTR ag – activates the human oxytocin receptor. AID 2435. hit rate 0.32% among 320,000. CHO-OTR cells, Fluo-8 calcium fluorescence; normalized: DMSO 0%, oxytocin 100%. P30559. activation, % at 3 µM;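 active = activation above the mean of all tested compounds plus 3 SD, cutoff set per screening run, cut at about 20% in these data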;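 note: peak over basal fluorescence ratio from a 100 s FLIPR kinetic read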
V1R ag counter – V1a receptor agonism, counter-screen for OXTR agonists. CHO-V1R cells, Fluo-8 calcium fluorescence, agonist mode; 0% DMSO, 100% 3 nM vasopressin. activation, % at 3 µM. hit rate 0.25% among 320,000;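 active = activation above the mean activation of all tested compounds plus 3 SD, per screening run, cut at about 20% in these data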;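 note: signal is peak over basal fluorescence ratio across a 100 second FLIPR read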
OX1R antag-2 – antagonists of human orexin 1 receptor (OX1R). OX1R-expressing cells, FRET antagonist read-out. inhibition, % at 6.6 µM. hit rate 1.8% among 330,000; in the data active = inhibition mostly above about 38%, no sharp cut-off; inactive = mostly below about 40%;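 note: 0% = agonist challenge alone and 100% = reference antagonist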
Starred values were filed as active, the others as inactive; . = no result given.

SMILES	OXTR potentiate	CHO parental Ca	OX1R antag-1	OXTR ag	V1R ag counter	OX1R antag-2
COc1cc(/C=C/C(=O)c2ccc3c(c2)OCO3)cc(Cl)c1O	-16	44*	49*	70*	98*	13
CCOc1cc(/C=C2\SC(=S)N(C(C(=O)O)c3ccccc3)C2=O)ccc1O (stereo not given)	-34	28	10	38*	32*	15
Cc1cc2occ(CC(=O)N(C)CC(=O)Nc3ccccc3Cl)c2cc1C	-10	-25	-18	-1	0	54*
O=S(=O)(c1ccc(F)c(F)c1)N1CCN(S(=O)(=O)c2cccs2)CC1	-5	1	-4	0	1	4
O=C(CN1C(=O)NC2(CCCC2)C1=O)OCCOc1cccc(Br)c1	-9	-21	-17	2	4	13
O=C(NCCCCc1ccccc1)Nc1ccc(F)cc1	-14	-4	-11	-2	6	17
Cc1cc(C(=O)O)ccc1NCc1cccnc1	-9	-17	5	1	0	22
CN(C)S(=O)(=O)c1cccc(COC(=O)c2ccc3c(c2)OCO3)c1	-19	-7	-9	3	6	22
O=C(COC(=O)c1ccc([N+](=O)[O-])o1)NCc1ccccc1	-1	-12	5	1	1	26
CC(C)=CCC[C@](C)(O[C@@H]1O[C@H](CO[C@@H]2O[C@H](CO)[C@@H](O)[C@H](O)[C@H]2O)[C@@H](O)[C@H](O)[C@H]1O)C1CC[C@]2(C)C1C(=O)CC1[C@@]3(C)CC[C@H](O[C@H]4O[C@@H](CO)[C@H](O)[C@@H](O)[C@@H]4O)C(C)(C)C3CC[C@]12C (stereo not given in full)	-2	0	7	1	1	3
Cc1ccc(NC(=O)C(C)OC(=O)Cn2[nH]c(=O)c3ccccc3c2=O)cc1 (stereo not given)	-3	-3	2	0	1	17
Cc1ccsc1-c1nc(CSCC(=O)NCc2ccc3c(c2)OCO3)c(C)o1	-1	-12	-30	-3	-1	40*
Cc1ccc(NC(=O)C2CCCN2c2nn3c(=O)cc(C)nc3s2)cc1 (stereo not given)	-5	-10	-18	-1	0	14
O=C(CN1C(=O)c2ccc([N+](=O)[O-])cc2C1=O)NCC1CCCO1 (stereo not given)	-18	3	-7	2	1	68*
Cc1cccc2c(N=NC(=O)c3ccc(NS(=O)(=O)c4cccs4)cc3)c(O)[nH]c12	-2	-4	14	0	-1	40*
Cn1c(=O)c(C(=O)COc2ccc(C#N)cc2)c(N)n(Cc2ccccc2)c1=O	-38	13	9	32*	28*	10
O=c1[nH]c2ccc(S(=O)(=O)NCCO)cc2[nH]1	-5	-9	-16	2	1	13
NS(=O)(=O)c1ccc(CCNC(=O)COC(=O)CCSc2ccc(Cl)cc2)cc1	-9	-1	-2	4	7	5
CCn1cc(C(=O)N2CCN(c3ccc([N+](=O)[O-])cc3)CC2)c(=O)c2ccc(C)nc21	-10	4	-34	-2	1	45*
COc1ccc(N(CC(=O)NCCc2ccc(OC)c(OC)c2)S(=O)(=O)c2ccc(OC)c(OC)c2)cc1	-11	-31	-42	2	3	23
Cc1nc2ccccc2c(=O)n1C1CCCCCC1	-12	-8	-31	-3	-1	13
O=C(Nc1cc(Cl)ccc1O)c1snnc1-c1ccccc1	-22	30	45	13	10	46*
O=C1c2ccccc2C(=O)c2c1cccc2-n1nnc2ccccc21	6	-11	-15	-1	0	17
CCn1c(C)nc2cc(C(=O)OC(C(F)(F)C(F)F)C(F)(F)C(F)F)ccc21	-11	26	66*	15	9	32
O=C1NC(=S)N/C1=C/c1ccc2ccccc2c1	-4	-2	-18	0	0	16
SMILES	OXTR potentiate	CHO parental Ca	OX1R antag-1	OXTR ag	V1R ag counter	OX1R antag-2
Cc1ccc2c(c1)nnn2C1CCN(S(=O)(=O)c2ccc(C(=O)N3C(C)CCCC3C)cc2)CC1 (stereo not given)	-22	56*	59*	11	9	33
CC[C@]12c3[nH]c4ccc(Cl)cc4c3CCN1C(=O)[C@@H](CC(=O)NCCC1=CCCCC1)C[C@@H]2C(=O)N1CCN(C(=O)C2CC2)CC1	.	-34	-24	.	.	1
Cc1ccccc1N1CCN(C2CCCN(C(=O)CCc3c(C)noc3C)C2)CC1 (stereo not given)	-6	-22	-24	1	5	-3
Cc1ccccc1NC(=O)C1CCCN1S(=O)(=O)c1cccc2cccnc12 (stereo not given)	1	0	6	0	-1	43*
COc1cccc(NS(=O)(=O)NC(=O)c2cn(C)c3ccccc23)c1	-17	2	-6	-1	0	11
COc1ccccc1OCC(=O)Nc1cc2c(cc1C(=O)O)OCCCO2	4	8	3	0	1	19
COc1ccc(C(=O)Nc2ccccc2C(=O)NC(Cc2c[nH]c3ccccc23)C(=O)O)cc1 (stereo not given)	-14	-2	21	-1	0	68*
Cc1ccc(S(=O)(=O)NC(=O)Nc2cccc(S(=O)(=O)N(C)C)c2)cc1	-3	-7	-13	1	1	-3
CC(NCC(=O)Nc1ccccc1C(=O)NC1CC1)c1cccs1 (stereo not given)	-4	-17	-9	0	-1	29
COc1cc(Nc2ccccc2Cl)c([N+](=O)[O-])nc1[N+](=O)[O-]	-3	-16	-8	1	0	41*
COc1ccc(C(=O)NCCCNC(=O)c2cc3ccccc3[nH]2)cc1OC	-6	-22	-5	-1	0	70*
O=C(Nc1ccccc1)Nc1ccc(S(=O)(=O)N2CCCCC2)cc1	-21	38*	34	15	11	43
COc1ccc(-c2c(-c3cc(OC)cc(OC)c3)n(C)c3ccc(-c4ccc5[nH]ccc5c4)cc23)cc1	1	-3	4	0	0	1
COc1cc(NC(=O)c2ccccc2OCc2ccccc2)cc(OC)c1OC	-5	-14	-14	-2	-1	45*
CCCCN1C(=O)C(O)(CC(=O)c2c(C)coc2C)c2ccccc21 (stereo not given)	-17	-22	-34	-2	0	12
Cc1ccc(Cl)cc1N1CCN(C(=O)c2cc3c(=O)[nH]c4ccccc4c3n2C)CC1	-13	45*	40	14	9	17
COC(=O)C(=Cc1ccc(-c2ccsc2C(=O)OC)o1)C(=O)OC	0	-6	-15	0	-1	50*
COc1cc(Cl)c(NC2=CC(=O)C(=O)c3ccccc32)c(OC)c1	-5	-17	-9	-1	0	33*
Nc1nc(SCC(=O)c2ccc([N+](=O)[O-])cc2)n[nH]1	-8	-9	-5	0	0	49*
OCCN1CCN(c2nc(-c3ccccc3)c3cc(Cl)ccc3n2)CC1	-8	-29	-17	10	5	8
CCOc1ccccc1NC(=O)CCSc1nc2n[nH]c(C)c2c(=N)n1-c1ccccc1Cl	-6	-25	-21	-1	0	53*
